Measurements as given in ChEMBL document CHEMBL1926642, “Relevance of the C-5 position to schweinfurthin induced cytotoxicity” (2011).

How the values were obtained:
Assay type in all cases: functional
IGROV-1 = assay: Growth inhibition of human IGROV1 cells after 48 hrs by sulforhodamine B assay; conditions: IGROV-1, 48 h
EKVX = assay: Growth inhibition of human EKVX cells after 48 hrs by sulforhodamine B assay
T47D = assay: Growth inhibition of human T47D cells after 48 hrs by sulforhodamine B assay
NCI-H522 = assay: Growth inhibition of human NCI-H522 cells after 48 hrs by sulforhodamine B assay; conditions: NCI-H522, 48 h
LOX IMVI = assay: Growth inhibition of human LOXIMVI cells after 48 hrs by sulforhodamine B assay
UACC-62 = assay: Growth inhibition of human UACC62 cells after 48 hrs by sulforhodamine B assay; conditions: UACC-62, 48 h
786-0 = assay: Growth inhibition of human 786-0 cells after 48 hrs by sulforhodamine B assay; conditions: 786-0, 48 h
NCI-H322M = assay: Growth inhibition of human NCI-H322M cells after 48 hrs by sulforhodamine B assay
CAKI-1 = assay: Growth inhibition of human Caki1 cells after 48 hrs by sulforhodamine B assay; conditions: CAKI-1, 48 h
HL-60(TB) = assay: Growth inhibition of human HL-60(TB) cells after 48 hrs by sulforhodamine B assay; conditions: HL-60, 48 h
Summary of the method: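 Run in the NCI 60 cell-line screen as the full 5-dose assay that follows initial single-dose testing; GI50 is read from the dose series.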

SF-295 = assay: Growth inhibition of human SF295 cells after 48 hrs by sulforhodamine B assay; conditions: SF-295, 48 h
K562 = assay: Growth inhibition of human K562 cells after 48 hrs by sulforhodamine B assay; conditions: K562, 48 h
COLO 205 = assay: Growth inhibition of human COLO205 cells after 48 hrs by sulforhodamine B assay; conditions: COLO 205, 48 h
UACC-257 = assay: Growth inhibition of human UACC257 cells after 48 hrs by sulforhodamine B assay; conditions: UACC-257, 48 h
SF-268 = assay: Growth inhibition of human SF268 cells after 48 hrs by sulforhodamine B assay; conditions: SF-268, 48 h
OVCAR-3 = assay: Growth inhibition of human OVCAR3 cells after 48 hrs by sulforhodamine B assay; conditions: OVCAR-3, 48 h
KM12 = assay: Growth inhibition of human KM12 cells after 48 hrs by sulforhodamine B assay; conditions: KM12, 48 h
SK-OV-3 = assay: Growth inhibition of human SKOV3 cells after 48 hrs by sulforhodamine B assay; conditions: SK-OV-3, 48 h
SNB-75 = assay: Growth inhibition of human SNB75 cells after 48 hrs by sulforhodamine B assay; conditions: SNB-75, 48 h
NCI-H226 = assay: Growth inhibition of human NCI-H226 cells after 48 hrs by sulforhodamine B assay; conditions: NCI-H226, 48 h
SNB-19 = assay: Growth inhibition of human SNB19 cells after 48 hrs by sulforhodamine B assay; conditions: SNB-19, 48 h
HCC 2998 = assay: Growth inhibition of human HCC2998 cells after 48 hrs by sulforhodamine B assay; conditions: HCC 2998, 48 h
NCI-H460 = assay: Growth inhibition of human NCI-H460 cells after 48 hrs by sulforhodamine B assay; conditions: NCI-H460, 48 h
SN12C = assay: Growth inhibition of human SN12C cells after 48 hrs by sulforhodamine B assay
NCI/ADR-RES = assay: Growth inhibition of human NCI/ADR-RES cells after 48 hrs by sulforhodamine B assay
SK-MEL-2 = assay: Growth inhibition of human SK-MEL-2 cells after 48 hrs by sulforhodamine B assay; conditions: SK-MEL-2, 48 h
HCT-15 = assay: Growth inhibition of human HCT15 cells after 48 hrs by sulforhodamine B assay; conditions: HCT-15, 48 h
OVCAR-4 = assay: Growth inhibition of human OVCAR4 cells after 48 hrs by sulforhodamine B assay; conditions: OVCAR-4, 48 h
M14 = assay: Growth inhibition of human M14 cells after 48 hrs by sulforhodamine B assay; conditions: M14, 48 h
RPMI-8226 = assay: Growth inhibition of human RPMI8226 cells after 48 hrs by sulforhodamine B assay; conditions: RPMI-8226, 48 h
SK-MEL-28 = assay: Growth inhibition of human SK-MEL-28 cells after 48 hrs by sulforhodamine B assay; conditions: SK-MEL-28, 48 h
SK-MEL-5 = assay: Growth inhibition of human SK-MEL-5 cells after 48 hrs by sulforhodamine B assay; conditions: SK-MEL-5, 48 h
[1] = read-out: pLC50 (the source's name) (converted)

COCOc1cc(/C=C/c2cc(C=O)c3c(c2)C[C@@H]2C(C)(C)[C@H](O)CC[C@@]2(C)O3)cc(OC)c1C/C=C(\C)CCC=C(C)C
GI50 (IGROV-1): 9.77 µM
LC50 (IGROV-1): > 100 µM
TGI (IGROV-1; read-out: pTGI (converted)): > 100 µM
GI50 (EKVX): 5.5 µM
LC50 (50% lethal concentration) (EKVX): > 100 µM
TGI (EKVX; read-out: pTGI (converted)): > 100 µM
GI50 (T47D): 13.5 µM
LC50 (T47D): > 100 µM
TGI (T47D; read-out: pTGI (converted)): > 100 µM
GI50 (NCI-H522): 18.2 µM
LC50 (NCI-H522): > 100 µM
TGI (NCI-H522; read-out: pTGI (converted)): > 100 µM
GI50 (LOX IMVI): 3.98 µM
LC50 (LOX IMVI): 44.7 µM
TGI (LOX IMVI; read-out: pTGI (converted)): 15.8 µM
GI50 (UACC-62): 4.07 µM
LC50 (50% lethal concentration) (UACC-62): > 100 µM
TGI (UACC-62; read-out: pTGI (converted)): > 100 µM
GI50 (786-0): 1.02 µM
CC50 (786-0; [1]): > 100 µM
TGI (786-0; read-out: pTGI (converted)): > 100 µM
GI50 (NCI-H322M): 89.1 µM
LC50 (NCI-H322M): > 100 µM
TGI (NCI-H322M; read-out: pTGI (converted)): > 100 µM
GI50 (CAKI-1): 3.98 µM
LC50 (CAKI-1): > 100 µM
TGI (CAKI-1; read-out: pTGI (converted)): > 100 µM
GI50 (HL-60(TB)): 3.55 µM
CC50 (HL-60(TB); [1]): > 100 µM
TGI (HL-60(TB); read-out: pTGI (converted)): 60.3 µM
LC50 (SF-295): > 100 µM
GI50 (SF-295; read-out: GI50): 1.2 µM
GI50 (SF-295; read-out: pGI50 (converted)): 1.2 µM
TGI (SF-295; read-out: pTGI (converted)): 4.37 µM
GI50 (K562): 4.37 µM
LC50 (K562): > 100 µM
TGI (K562; read-out: pTGI (converted)): 47.9 µM
GI50 (COLO 205): 3.47 µM
LC50 (COLO 205): 51.3 µM
TGI (COLO 205; read-out: pTGI (converted)): 9.33 µM
GI50 (UACC-257): 3.98 µM
LC50 (UACC-257): > 100 µM
TGI (UACC-257; read-out: pTGI (converted)): 49 µM
GI50 (SF-268): 11 µM
LC50 (SF-268): > 100 µM
TGI (SF-268; read-out: pTGI (converted)): 85.1 µM
GI50 (OVCAR-3): 27.5 µM
LC50 (OVCAR-3): > 100 µM
TGI (OVCAR-3; read-out: pTGI (converted)): > 100 µM
GI50 (KM12): 7.94 µM
LC50 (KM12): > 100 µM
TGI (KM12; read-out: pTGI (converted)): 75.9 µM
GI50 (SK-OV-3): 41.7 µM
LC50 (SK-OV-3): > 100 µM
TGI (SK-OV-3; read-out: pTGI (converted)): > 100 µM
GI50 (SNB-75): 1.62 µM
LC50 (SNB-75): > 100 µM
TGI (SNB-75; read-out: pTGI (converted)): > 100 µM
GI50 (NCI-H226): 28.2 µM
LC50 (NCI-H226): > 100 µM
TGI (NCI-H226; read-out: pTGI (converted)): > 100 µM
GI50 (SNB-19): 16.6 µM
LC50 (SNB-19): > 100 µM
TGI (SNB-19; read-out: pTGI (converted)): > 100 µM
GI50 (HCC 2998): 12.3 µM
LC50 (HCC 2998): > 100 µM
TGI (HCC 2998; read-out: pTGI (converted)): > 100 µM
GI50 (NCI-H460): 5.89 µM
LC50 (concentration killing 50% of cells) (NCI-H460): > 100 µM
TGI (NCI-H460; read-out: pTGI (converted)): > 100 µM
GI50 (SN12C): 14.8 µM
LC50 (SN12C): > 100 µM
TGI (SN12C; read-out: pTGI (converted)): > 100 µM
GI50 (NCI/ADR-RES): 21.4 µM
LC50 (NCI/ADR-RES): > 100 µM
TGI (NCI/ADR-RES; read-out: pTGI (converted)): > 100 µM
GI50 (SK-MEL-2): 12.9 µM
LC50 (SK-MEL-2): > 100 µM
TGI (SK-MEL-2; read-out: pTGI (converted)): > 100 µM
GI50 (HCT-15): 3.31 µM
LC50 (HCT-15): > 100 µM
TGI (HCT-15; read-out: pTGI (converted)): 51.3 µM
GI50 (OVCAR-4): 6.92 µM
LC50 (OVCAR-4): > 100 µM
TGI (OVCAR-4; read-out: pTGI (converted)): > 100 µM
GI50 (M14): 11.2 µM
LC50 (M14): > 100 µM
TGI (M14; read-out: pTGI (converted)): 64.6 µM
GI50 (RPMI-8226): 1.17 µM
LC50 (RPMI-8226): > 100 µM
TGI (RPMI-8226; read-out: pTGI (converted)): > 100 µM
GI50 (SK-MEL-28): 2.95 µM
CC50 (SK-MEL-28; [1]): > 100 µM
TGI (SK-MEL-28; read-out: pTGI (converted)): > 100 µM
GI50 (SK-MEL-5): 7.24 µM
LC50 (SK-MEL-5): 58.9 µM
TGI (SK-MEL-5; read-out: pTGI (converted)): 22.9 µM
